The record followed here is ChEMBL document CHEMBL1144934, “Efficacious and orally bioavailable thrombin inhibitors based on a 2,5-thienylamidine at the P1 position: discovery of N-carboxymethyl-d-diphenylalanyl-l-prolyl[(5-amidino-2-thienyl)methyl]amide” (J Med Chem, 2003).

pKi: −log10 of the molar value. Where “and” joins values, the source holds several entries; their conditions need not be identical. Equal values may be shown once. A value given as a limit tells only on which side of the number the result lay.

The nature of series [1]: Half life of compound was determined after intravenous dosing at 10 mg/kg in rat. Conditions: in vivo. Further details: dose 10 mg/kg, route intravenous. The format is ADME, organism-based. The method, boiled down: (§1)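 Male Sprague–Dawley rats (250–300 g), femoral artery and vein cannulated under light ether anesthesia; after recovery, 10 mg/kg given via femoral vein. Arterial blood sampled at 0, 1, 5, 15, 30, 60, 90, 120, 180, 240 min, collected into heparinized tubes, deproteinized with 2 volumes methanol, centrifuged; supernatant analyzed by HPLC (0.1% TFA/acetonitrile 81:19).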

Series [2] in a line: Bioavailability in rat. The format is ADME, organism-based. Conditions: in vivo.
The nature of series [3]: Clearance value was determined after intravenous dosing at 10 mg/kg in rat. Conditions: in vivo. The format is ADME, organism-based. Also on record: dose 10 mg/kg, route intravenous. The procedure, abridged:
as §1

Another series has as its target Prothrombin (Homo sapiens, UniProt P00734). In words: In vitro inhibition constant (Ki) against human thrombin.
Series [4] is described as follows: Area under curve (AUC) was determine after intravenous dosing at 10 mg/kg. Further details: dose 10 mg/kg, route intravenous. The format is ADME, organism-based. The following applies: in vivo.
Series [5] in a line: Steady state volume of distribution (Vdss) was determined after intravenous dosing at 10 mg/kg in rat. The format is ADME, organism-based. Further details: dose 10 mg/kg, route intravenous. Conditions: in vivo, read-out: Vdss. The procedure, abridged:
as §1

In the next series the target is Plasminogen (Homo sapiens, UniProt P00747). In words: In vitro inhibition constant (Ki) against human plasmin was determined.
Series [6] can be described thus: Maximal plasma concentration in monkeys after 20 mg/kg oral dose. The following applies: cynomolgus monkey.
The nature of series [7]: Half life of compound (t 1/2) was evaluated at 5 mg/kg after postoral dosing. Further details: dose 5 mg/kg. The format is functional, organism-based.
Series [8] can be described thus: Steady state volume of distribution (Vdss) was evaluated at 2.5 mg/kg after intravenous dosing. The format is functional, organism-based. Also on record: dose 2.5 mg/kg.
The target of series [9] is Thrombin and coagulation factor X (Homo sapiens) (UniProt P00734+P00742). In words: Selectivity of compound was determined between thrombin and human factor Xa. The format is protein assay.
Series [10] has as its system Rattus norvegicus. In words: Ex vivo activated clotting time was measured in rat plasma at 1 mg/kg. The format is functional.
Series [11] is described as follows: (§2) In vitro metabolic stability was determined using liver S9 fraction from human at initial concentration of 20 uM. The format is ADME. Conditions: liver S9 fraction, read-out: Recovery. The method, boiled down:
(§3)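 Liver S9 (9000g supernatant of homogenate in Tris-acetate pH 7.4, KCl, EDTA) from rat, dog, monkey (pooled, n = 2) or human (n = 2); 20 µM final compound with NADPH generating system and S9 6.72 mg/mL in 100 mM phosphate pH 7.4, 37 °C. Samples methanol-deproteinized, HPLC; recovery after 30 min reported; no-NADPH control.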

For series [12], the species on record is Homo sapiens. The series is described as §2. The format is ADME. Conditions: 20 µM. The method, boiled down:
as §3

Series [13] in a line: Time of maximum plasma concentration of compound in monkey at 5 mg/kg was determined. The format is functional, organism-based. Also on record: dose 5 mg/kg.
Another series concerns the target Coagulation factor X (Homo sapiens, UniProt P00742). In words: In vitro inhibition constant (Ki) against human Coagulation factor X was determined.
A short description of series [14]: In vitro metabolic stability was determined using liver S9 fraction from dog at initial concentration of 20 uM. The format is ADME, Canis lupus familiaris. The following applies: read-out: Recovery. The procedure, abridged:
as §3

The test system of series [15] is Canis lupus familiaris. In words: Bioavailability of compound (F %) was evaluated at 5 mg/kg in dog. The format is functional, organism-based.
For series [16], the species on record is Rattus norvegicus. In words: In vitro concentration of inhibitor to double the activated partial thromboplastin time was evaluated in rat. The format is functional. The procedure, abridged:
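Rat plasma mixed with inhibitor and an equal volume of aPTT reagent (Platelin LS), incubated 5 min at 37 °C, then 100 μL of 25 mM CaCl2 added. Clotting time read on an automatic coagulometer. Value taken as the inhibitor concentration that doubles aPTT.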

For series [17], the species on record is Homo sapiens.
Series [18] concerns Rattus norvegicus. In words: In vivo inhibition of thrombus formation in thromboplastin-induced deep vein thrombosis (DVT) rat model after iv bolus dosing at 1 mg/kg. The format is functional.
The species named for series [19] is Rattus norvegicus. In words: Ex vivo concentration of inhibitor to double the activated clotting time was measured in rat plasma. The format is functional.
A further series concerns the target T1, Serine protease 1 (Bos taurus, UniProt P00760).
T1 sequence (P00760 whole entry): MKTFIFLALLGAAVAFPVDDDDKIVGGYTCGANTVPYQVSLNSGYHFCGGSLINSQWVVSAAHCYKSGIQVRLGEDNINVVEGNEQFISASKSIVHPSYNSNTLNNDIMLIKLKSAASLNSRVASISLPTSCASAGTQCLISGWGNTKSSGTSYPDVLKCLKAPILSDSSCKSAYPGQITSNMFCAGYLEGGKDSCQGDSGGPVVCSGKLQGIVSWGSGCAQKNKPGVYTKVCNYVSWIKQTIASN
In words: In vitro inhibition constant (Ki) against […] trypsin was determined.

Series [20] is described as follows: Selectivity of compound was determined between thrombian and human t-PA.
Series [21] in a line: Selectivity of compound was determined between thrombin and human plasmin.
For another series, the target named is Trypsin (Homo sapiens, UniProt P07477+P07478+P35030). In words: In vitro inhibition constant (Ki) against human trypsin was determined. The format is protein assay.
The nature of series [22]: Half life of compound (t 1/2) was evaluated at 20 mg/kg after postoral dosing in monkey. The format is functional, organism-based. Further details: dose 20 mg/kg.
The target of series [23] is Thrombin & trypsin (Homo sapiens) (UniProt P00734+P07477+P07478+P35030). In words: Selectivity of compound was determined between thrombin and human trypsin. The format is protein assay.
For series [24], the target named is Tissue-type plasminogen activator (Homo sapiens, UniProt P00750). In words: In vitro inhibition constant (Ki) against human Tissue type plasminogen activator was determined.
Series [25] can be described thus: Area under curve (AUC) was determined after intravenous dosing at 10 mg/kg in rat. The following applies: in vivo. The format is ADME, organism-based. Further details: dose 10 mg/kg, route intravenous. The procedure, abridged: as §1
Series [26] relates to Canis lupus familiaris. In words: Area under curve (AUC) was determine after intravenous dosing at 2.5 mg/kg in dog.
A short description of series [27]: Half life of compound (t 1/2) was evaluated at 2.5 mg/kg after intravenous dosing. The format is functional, organism-based. Further details: dose 2.5 mg/kg.
Series [28] can be described thus: Half life of compound (t 1/2) was evaluated at 2 mg/kg after intravenous dosing in monkey. Further details: dose 2 mg/kg. The format is functional, organism-based.
A short description of series [29]: Maximal plasma concentration in dogs after 5 mg/kg oral dose. The format is ADME, organism-based, Canis lupus familiaris. Also on record: dose 5 mg/kg, route oral. The following applies: dog.
The nature of series [30]: Steady state volume of distribution (Vdss) was evaluated at 2 mg/kg after intravenous dosing in monkey. Further details: dose 2 mg/kg. The format is functional, organism-based.
The nature of series [31]: Area under curve (AUC) was determine after intravenous dosing at 2 mg/kg in monkey. The format is functional, organism-based. Further details: dose 2 mg/kg.
Series [32] is described as follows: Clearance value was determined after intravenous dosing at 2.5 mg/kg. The format is functional, organism-based. Further details: dose 2.5 mg/kg.
Series [33] has as its system thrombin (Homo sapiens) & trypsin (Bos taurus). In words: Selectivity of compound was determined between thrombin and bovine trypsin.
A further series relates to Primates. In words: Bioavailability of compound(F %) was evaluated at mg/kg in Monkey. The format is functional, organism-based.
A short description of series [34]: Area under curve (AUC) was determine after oral dosing at 20 mg/kg in monkey.
Series [35] is described as follows: Area under curve (AUC) was determine after postoral dosing at 5 mg/kg in dog. The format is functional, organism-based. Also on record: dose 5 mg/kg.
A short description of series [36]: Clearance was determined after intravenous dosing at 2 mg/kg in monkey. The format is functional, organism-based. Also on record: dose 2 mg/kg.
The nature of series [37]: In vitro metabolic stability was determined using liver S9 fraction from monkey at initial concentration of 20 uM. The format is ADME, subcellular. The following applies: simiiformes, read-out: Recovery. The procedure, abridged:
as §3

Sequence of Thrombin and coagulation factor X (Homo sapiens) (P00742 whole entry, looked up, other chains not shown): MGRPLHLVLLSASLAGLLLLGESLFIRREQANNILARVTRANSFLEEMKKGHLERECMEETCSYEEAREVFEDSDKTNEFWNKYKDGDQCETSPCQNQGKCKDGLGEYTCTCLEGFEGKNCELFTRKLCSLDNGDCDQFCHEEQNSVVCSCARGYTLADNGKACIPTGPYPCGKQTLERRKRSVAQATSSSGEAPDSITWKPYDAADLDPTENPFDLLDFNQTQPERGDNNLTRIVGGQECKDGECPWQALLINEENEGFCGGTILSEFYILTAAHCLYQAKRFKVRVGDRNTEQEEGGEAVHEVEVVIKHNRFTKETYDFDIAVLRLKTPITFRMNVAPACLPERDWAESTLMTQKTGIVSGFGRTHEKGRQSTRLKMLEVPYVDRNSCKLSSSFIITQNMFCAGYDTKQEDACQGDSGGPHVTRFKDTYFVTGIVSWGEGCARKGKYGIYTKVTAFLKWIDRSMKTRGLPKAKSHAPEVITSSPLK
Sequence of Coagulation factor X (P00742 41-179 limits assumed): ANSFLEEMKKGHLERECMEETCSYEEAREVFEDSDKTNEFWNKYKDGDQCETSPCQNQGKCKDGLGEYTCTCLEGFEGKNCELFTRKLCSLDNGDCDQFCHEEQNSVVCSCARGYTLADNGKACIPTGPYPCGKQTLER
Sequence of Coagulation factor X (P00742 235-488 limits assumed): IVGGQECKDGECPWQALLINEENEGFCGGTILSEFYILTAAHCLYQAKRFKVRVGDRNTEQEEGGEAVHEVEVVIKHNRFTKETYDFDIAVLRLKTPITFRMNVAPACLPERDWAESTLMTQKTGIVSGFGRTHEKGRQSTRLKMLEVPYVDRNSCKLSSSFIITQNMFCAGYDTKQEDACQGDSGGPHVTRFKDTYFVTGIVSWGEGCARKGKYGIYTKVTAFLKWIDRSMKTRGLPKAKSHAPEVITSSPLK
Sequence of Tissue-type plasminogen activator (P00750 whole entry): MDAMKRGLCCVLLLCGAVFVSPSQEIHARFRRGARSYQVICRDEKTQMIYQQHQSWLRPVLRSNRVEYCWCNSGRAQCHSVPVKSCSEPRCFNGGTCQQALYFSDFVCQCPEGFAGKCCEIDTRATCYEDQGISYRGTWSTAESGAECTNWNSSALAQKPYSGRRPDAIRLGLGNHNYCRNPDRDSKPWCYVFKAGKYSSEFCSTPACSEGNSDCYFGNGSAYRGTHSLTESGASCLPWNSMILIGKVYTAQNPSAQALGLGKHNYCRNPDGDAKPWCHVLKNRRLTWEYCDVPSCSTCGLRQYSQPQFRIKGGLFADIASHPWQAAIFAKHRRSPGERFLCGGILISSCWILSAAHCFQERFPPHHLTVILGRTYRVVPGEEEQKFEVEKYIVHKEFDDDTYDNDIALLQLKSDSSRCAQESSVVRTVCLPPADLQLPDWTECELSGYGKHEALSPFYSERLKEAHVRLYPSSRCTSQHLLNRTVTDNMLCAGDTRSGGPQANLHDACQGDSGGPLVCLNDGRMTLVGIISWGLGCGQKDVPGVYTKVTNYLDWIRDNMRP
Sequence of Plasminogen (P00747 97-580 limits assumed): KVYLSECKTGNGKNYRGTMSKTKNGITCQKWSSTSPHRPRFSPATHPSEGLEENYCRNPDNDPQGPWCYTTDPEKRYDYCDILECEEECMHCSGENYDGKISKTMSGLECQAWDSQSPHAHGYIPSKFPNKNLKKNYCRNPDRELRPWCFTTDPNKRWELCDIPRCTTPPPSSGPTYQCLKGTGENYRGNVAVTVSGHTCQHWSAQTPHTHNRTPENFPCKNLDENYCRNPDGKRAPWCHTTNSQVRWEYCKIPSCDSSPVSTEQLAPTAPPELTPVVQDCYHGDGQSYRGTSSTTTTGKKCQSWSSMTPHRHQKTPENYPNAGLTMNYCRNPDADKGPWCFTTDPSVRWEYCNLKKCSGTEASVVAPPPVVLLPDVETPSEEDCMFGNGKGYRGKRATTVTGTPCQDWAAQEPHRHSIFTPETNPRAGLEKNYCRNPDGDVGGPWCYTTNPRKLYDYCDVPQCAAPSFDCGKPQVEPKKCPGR
Sequence of Plasminogen (P00747 581-810 limits assumed): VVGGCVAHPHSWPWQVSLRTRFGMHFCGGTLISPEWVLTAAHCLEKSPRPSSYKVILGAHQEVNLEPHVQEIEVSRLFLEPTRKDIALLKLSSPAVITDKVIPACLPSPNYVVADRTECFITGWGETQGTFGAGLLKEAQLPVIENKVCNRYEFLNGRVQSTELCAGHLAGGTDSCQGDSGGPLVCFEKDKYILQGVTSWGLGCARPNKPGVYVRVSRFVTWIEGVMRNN

Consider `N=C(N)c1csc(CNC(=O)[C@@H]2CCCN2C(=O)[C@H](NCC(=O)O)C(c2ccccc2)c2ccccc2)n1`, for which the half-life (commonly the time in which the quantity being followed falls by half) in [1] was found to be 50 min. For the same compound, the bioavailability in series [2] came out at 21%. Further, the clearance (as a rule, the volume of plasma or blood freed of the substance per unit of time) in series [3] is 6 mL/min/kg. Moreover, at Prothrombin, the negative-log Ki (pKi) – broadly, the Ki on a negative log10 scale, so that one unit is a factor of ten – is 9.19. In addition, in series [4], the AUC is 29100 ng·h/mL. For the same compound, the Vd in [5] was determined as 0.189 L/kg.

As to `N=C(N)c1ccc(CNC(=O)[C@@H]2CCCN2C(=O)[C@H](NCC(=O)O)C(c2ccccc2)c2ccccc2)s1`, the pKi at Plasminogen was 5.13; at Coagulation factor X it was 5.65; at Serine protease 1 it was 8.52; in series [24] it was 6.36. Moreover, the figures for the Cmax in series [6] and in [29] were 2100 ng/mL and 3800 ng/mL, respectively. For the same compound, the T1/2 came to 68 min in series [7], 58 min in [22], 54 min in [27] and 23 min in series [28]. Besides, the results for the Vdss in series [8] and in series [30] were 0.223 L/kg and 0.23 L/kg, respectively. In addition, the Selectivity was more than 10000 in series [9]; more than 10000 in [20]; more than 10000 in series [21]; 20 in series [23]; 200 in [33]. In the series with Rattus norvegicus [10], this compound registered an ACT of 12. For the same compound, the figures for the remaining at 20 µM in series [11], in series [14] and in series [37] were 95%, 99% and 83%, respectively. In the series filed under Homo sapiens [12], this compound yielded a Recovery of 95%. In addition, the Tmax in series [13] is 30 min and 90 min. The bioavailability with Canis lupus familiaris [15] turned out to be 42%; in series [2], 43%; in the series on Primates, 15%. In addition, the half-life in [1] stood at 47 min. The APTT in the series listed under Rattus norvegicus [16] amounted to 0.97 µM; in the series filed under Homo sapiens [17], 0.23 µM. Further, 1 mg/kg produced 100% inhibition in vivo in the series with Rattus norvegicus [18]. Further, in the series filed under Rattus norvegicus [19], the “Concentration to double activated clotting time” value came out at 0.85 µM. In addition, the Ki (in general, the equilibrium dissociation constant of an inhibitor or competing ligand from its target) on Trypsin is 0.3 nM. The compound also registered a clearance in series [3] of 9.6 mL/min/kg. The AUC in [25] is 17600 ng·h/mL; in the series with Canis lupus familiaris [26], 7620 ng·h/mL; in [31], 3420 ng·h/mL; in series [34], 5150 ng·h/mL; in [35], 6050 ng·h/mL. The CL (mL.min-1.kg-1) in series [32] was determined as 5.9; in series [36] it was 9.8. Moreover, in series [5], the Vd worked out at 0.258 L/kg.
